For test [1], the target named is T1, Adenosine deaminase (Bos taurus, UniProt P56658).
T1 sequence (P56658 whole entry): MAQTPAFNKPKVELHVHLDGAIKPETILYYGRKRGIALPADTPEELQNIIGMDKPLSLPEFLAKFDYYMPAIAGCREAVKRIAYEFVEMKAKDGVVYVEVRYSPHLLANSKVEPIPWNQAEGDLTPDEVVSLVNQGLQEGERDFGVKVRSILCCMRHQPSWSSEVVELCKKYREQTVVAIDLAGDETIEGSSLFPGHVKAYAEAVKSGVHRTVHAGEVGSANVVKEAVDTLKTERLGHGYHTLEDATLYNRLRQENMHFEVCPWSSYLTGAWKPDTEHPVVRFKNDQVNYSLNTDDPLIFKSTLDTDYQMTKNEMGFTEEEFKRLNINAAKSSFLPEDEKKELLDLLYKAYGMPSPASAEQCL
Put plainly: Inhibitory activity against calf intestinal Adenosine deaminase (ADA).

The nature of test [2]: Inhibitory activity against porcine heart Adenylate deaminase (AMPDA). More on the design: species or system Sus scrofa. An outline of the steps:
(§1)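 Values are reported as Ki against porcine heart AMPDA, determined by a procedure described in earlier work.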

Test [3] can be described thus: Compound was evaluated for its inhibitory activity against porcine heart adenylate deaminase (AMPDA). More on the design: species or system Sus scrofa. An outline of the steps: as §1
For test [4], the target named is T1, Adenosine deaminase. Put plainly: Compound was evaluated for its inhibitory activity against calf intestinal Adenosine deaminase (ADA).

pKi: −log10 of the molar value.

Usually pKi stands for the negative decadic logarithm of the Ki, by convention in mol/L. Lower therefore signals a large Ki. In the case of `O=C(O)c1ccc(CO)c(CCn2cnc3c2NC=NCC3O)c1` (stereo unspecified), the figures for the pKi (at Adenosine deaminase [1]; in test [2]) were less than 5.12 and 6.46, respectively.
Consider `O=C(O)c1cccc(C#CCn2cnc3c2NC=NCC3O)c1` (stereo unspecified), for which the results for the pKi (on Adenosine deaminase [1]; in test [2]) were 5.64 and less than 3.90, respectively.
In the case of `COC(=O)c1ccc(OC)c(CCn2cnc3c2NC=NCC3O)c1` (stereo unspecified), the pKi at Adenosine deaminase [1] is less than 5.12; in test [2], 4.68.
`COC(=O)c1ccccc1OCCn1cnc2c1NC=NCC2O` (stereo unspecified): the values for the pKi (at Adenosine deaminase [1]; in test [2]) were 5.64 and 4.22, respectively.
For `O=C(O)c1ccc(Cn2cnc3c2NC=NCC3O)cc1` (stereo unspecified), the results for the pKi (at Adenosine deaminase [1]; in test [2]) were less than 5.12 and less than 3.90, respectively.
Take `Cc1ccc(CCn2cnc3c2NC=NCC3O)cc1C(=O)O` (stereo unspecified): the pKi on Adenosine deaminase [1] was less than 5.12; in test [2] it was 6.24.
Regarding `CC(C)c1cccc(C(=O)O)c1CCCn1cnc2c1NC=NCC2O` (stereo unspecified), the pKi was less than 5.12 on Adenosine deaminase [1] and 4.08 in test [2].
`CCCc1ccc(C(=O)O)cc1CCn1cnc2c1NC=NCC2O` (stereo unspecified): the values for the pKi (at Adenosine deaminase [1]; in test [2]) were less than 5.12 and 6.72, respectively.
For `O=C(O)c1cc(CCn2cnc3c2NC=NCC3O)cc(-c2cccc(Cl)c2)c1` (stereo unspecified) the same measures were less than 5.12 and 6.74.
For `O=C(O)c1ccccc1OCCn1cnc2c1NC=NCC2O` (stereo unspecified), the pKi is 3.57 at Adenosine deaminase [1] and 4.50 in test [2].
The matching figures for `COC(=O)c1ccccc1SCCn1cnc2c1NC=NCC2O` (stereo unspecified): 4.92 and 4.42.
Take `Cc1ccc(CCCn2cnc3c2NC=NCC3O)c(C(=O)O)c1` (stereo unspecified): the pKi at Adenosine deaminase [1] is less than 5.12; in test [2], 4.93.
For `Cc1ccc(C(=O)OCc2ccccc2)cc1CCn1cnc2c1NC=NCC2O` (stereo unspecified), the pKi is 5.59 on Adenosine deaminase [1] and 5.09 in test [2].
For `CCCc1ccc(C(=O)OC)cc1CCn1cnc2c1NC=NCC2O` (stereo unspecified) the same measures were 5.42 and 4.85.
For `O=C(O)c1cc(Br)cc(CCn2cnc3c2NC=NCC3O)c1` (stereo unspecified) the same measures were less than 5.12 and 7.10.
Take `COC(=O)c1ccccc1CCCn1cnc2c1NC=NCC2O` (stereo unspecified): the pKi was 6.80 on Adenosine deaminase [1] and 4.49 in test [2].
Take `COC(=O)c1ccc(C)cc1CCCn1cnc2c1NC=NCC2O` (stereo unspecified): the negative logarithm of the Ki (pKi) at Adenosine deaminase [1] was 7.22; in test [2], 4.42.
Take `O=C(O)Cc1cccc(CCn2cnc3c2NC=NCC3O)c1` (stereo unspecified): the pKi at Adenosine deaminase [1] is less than 3.30; in test [2], 4.36.
The matching figures for `COC(=O)c1cccc(CCCn2cnc3c2NC=NCC3O)c1` (stereo unspecified): 6.80 and 4.61.
Consider `O=C(O)c1cc(CCn2cnc3c2NC=NCC3O)cs1` (stereo unspecified), for which the pKi is less than 5.12 on Adenosine deaminase [1] and 5.66 in test [2].
For `COC(=O)c1ccc(OC)c(CCCn2cnc3c2NC=NCC3O)c1` (stereo unspecified) the same measures were 6.89 and 4.28.
For `CCOC(=O)c1cc(CCn2cnc3c2NC=NCC3O)ccc1C` (stereo unspecified) the same measures were less than 5.12 and 4.92.
With `Cc1ccc(C(=O)O)cc1CCn1cnc2c1NC=NCC2O` (stereo unspecified), the pKi was less than 4.00 on Adenosine deaminase [1] and 7.00 in test [2].
On to `O=C(O)c1cccc(CCn2cnc3c2NC=NCC3O)c1` (stereo unspecified), for which the results for the pKi (on Adenosine deaminase [1]; in test [2]) were less than 5.12 and 6.29, respectively.
For the compound `COC(=O)c1c(F)cccc1CCCn1cnc2c1NC=NCC2O` (stereo unspecified), the figures for the pKi (at Adenosine deaminase [1]; in test [2]) were 6.49 and 5.82, respectively.
For `O=C(O)c1cc(CCn2cnc3c2NC=NCC3O)cc(-c2ccc(Cl)cc2)c1` (stereo unspecified) the same measures were less than 5.12 and 6.54.
Turning to `COC(=O)c1cc(C)ccc1CCCn1cnc2c1NC=NCC2O` (stereo unspecified), the pKi at Adenosine deaminase [1] was 7.40; in test [2], 5.80.
For `O=C(O)c1ccc(Cn2cnc3c2NC=NCC3O)o1` (stereo unspecified) the same measures were less than 5.47 and 4.14.
For `O=C(O)c1cc(CCn2cnc3c2NC=NCC3O)ccc1Cl` (stereo unspecified), the pKi on Adenosine deaminase [1] was less than 5.12; in test [2], 6.66.
For `COC(=O)Cc1ccc(Cn2cnc3c2NC=NCC3O)cc1` (stereo unspecified) the same measures were 5.17 and 4.03.
On to `O=C(O)c1cc(CCn2cnc3c2NC=NCC3O)ccc1F` (stereo unspecified), for which the pKi on Adenosine deaminase [1] was less than 5.12; in test [2] it was 6.80.
In the case of `CCOC(=O)c1cc(CC)cc(CCn2cnc3c2NC=NCC3O)c1` (stereo unspecified), the pKi is 5.05 on Adenosine deaminase [1] and 5.18 in test [2].
For `O=C(O)c1cccc(OCCn2cnc3c2NC=NCC3O)c1` (stereo unspecified) the same measures were less than 5.12 and 4.50.
`CNOC(=O)c1ccc(C)c(CCCn2cnc3c2NC=NCC3O)c1` (stereo unspecified): the negative logarithm of the Ki (pKi) in test [3] is 4.70; at Adenosine deaminase [4], 7.30.
For the compound `COC(=O)c1cccc(C(C)C)c1CCCn1cnc2c1NC=NCC2O` (stereo unspecified), the pKi at Adenosine deaminase [1] was less than 5.12; in test [2], 4.85.
On to `CCc1ccc(C(=O)O)cc1CCn1cnc2c1NC=NCC2O` (stereo unspecified), for which the negative-log Ki (pKi) at Adenosine deaminase [1] was less than 5.12; in test [2] it was 7.10.
In the case of `O=C(O)Cc1cccc(Cn2cnc3c2NC=NCC3O)c1` (stereo unspecified), the values for the pKi (at Adenosine deaminase [1]; in test [2]) were less than 5.12 and 4.95, respectively.
Take `CCOC(=O)Cc1cccc(Cn2cnc3c2NC=NCC3O)c1` (stereo unspecified): the pKi on Adenosine deaminase [1] was 5.25; in test [2] it was 4.80.
Take `COC(=O)c1ccc2ccccc2c1CCCn1cnc2c1NC=NCC2O` (stereo unspecified): the pKi is 6.74 at Adenosine deaminase [1] and 5.08 in test [2].
For the compound `COC(=O)c1ccc(C)c(CCCn2cnc3c2NC=NCC3O)c1` (stereo unspecified), the negative logarithm of the Ki (pKi) at Adenosine deaminase [1] was 7.10; in test [2], 4.66.
The matching figures for `O=C(O)c1cc(CCn2cnc3c2NC=NCC3O)cc(-c2ccc(F)cc2)c1` (stereo unspecified): less than 5.12 and 6.72.
Consider `COc1ccc(C(=O)O)cc1CCn1cnc2c1NC=NCC2O` (stereo unspecified), for which the results for the pKi (on Adenosine deaminase [1]; in test [2]) were less than 5.12 and 6.32, respectively.
Regarding `CCOC(=O)c1ccc(C)c(CCn2cnc3c2NC=NCC3O)c1` (stereo unspecified), the pKi at Adenosine deaminase [1] is less than 5.12; in test [2], 4.96.
For `O=C(O)c1ccc(CCn2cnc3c2NC=NCC3O)s1` (stereo unspecified) the same measures were less than 5.12 and 5.02.
For `COc1ccc(C(=O)O)cc1CCCn1cnc2c1NC=NCC2O` (stereo unspecified), the pKi is 5.25 at Adenosine deaminase [1] and 5.38 in test [2].
Turning to `Cc1ccc(C(=O)O)cc1CCCn1cnc2c1NC=NCC2O` (stereo unspecified), the pKi at Adenosine deaminase [1] was 5.92; in test [2] it was 5.28.
On to `O=C(O)c1sccc1CCCn1cnc2c1NC=NCC2O` (stereo unspecified), for which the pKi is 5.85 at Adenosine deaminase [1] and 5.32 in test [2].
The matching figures for `CCOC(=O)c1cc(Br)cc(CCn2cnc3c2NC=NCC3O)c1` (stereo unspecified): less than 5.12 and 5.57.
The matching figures for `COC(=O)c1cccc(CCn2cnc3c2NC=NCC3O)c1` (stereo unspecified): less than 5.12 and 4.80.
For the compound `COC(=O)c1ccc(Cn2cnc3c2NC=NCC3O)cc1` (stereo unspecified), the pKi at Adenosine deaminase [1] was 5.06; in test [2], 3.77.
Consider `O=C(O)c1ccc2ccccc2c1CCCn1cnc2c1NC=NCC2O` (stereo unspecified), for which the pKi at Adenosine deaminase [1] was 5.74; in test [2], 5.20.
The matching figures for `O=C(O)c1ccccc1SCCn1cnc2c1NC=NCC2O` (stereo unspecified): less than 3.30 and 5.35.
In the case of `O=C(O)c1ccccc1CCCn1cnc2c1NC=NCC2O` (stereo unspecified), the pKi on Adenosine deaminase [1] was 5.21; in test [2], 4.90.
In the case of `O=C(O)Cc1ccc(Cn2cnc3c2NC=NCC3O)cc1` (stereo unspecified), the figures for the pKi (on Adenosine deaminase [1]; in test [2]) were less than 3.30 and 4.04, respectively.
Turning to `CCc1cc(CCn2cnc3c2NC=NCC3O)cc(C(=O)O)c1` (stereo unspecified), the pKi is less than 5.12 at Adenosine deaminase [1] and 7.22 in test [2].
On to `CC(C)c1cccc(C(=O)O)c1SCCn1cnc2c1NC=NCC2O` (stereo unspecified), for which the pKi is less than 5.12 at Adenosine deaminase [1] and less than 3.90 in test [2].
In the case of `O=C(O)c1c(F)cccc1CCCn1cnc2c1NC=NCC2O` (stereo unspecified), the pKi at Adenosine deaminase [1] was less than 5.12; in test [2], 5.05.
As for `Cc1ccc(C(=O)O)c(CCCn2cnc3c2NC=NCC3O)c1` (stereo unspecified), the figures for the pKi (on Adenosine deaminase [1]; in test [2]) were 5.28 and 4.62, respectively.
For `COC(=O)c1ccc(CCn2cnc3c2NC=NCC3O)cc1` (stereo unspecified), the pKi was 4.09 on Adenosine deaminase [1] and 3.80 in test [2].
Take `O=C(O)c1ccc(CCCn2cnc3c2NC=NCC3O)o1` (stereo unspecified): the negative logarithm of the Ki (pKi) at Adenosine deaminase [1] is less than 5.12; in test [2], 4.88.
The matching figures for `O=C(O)c1cc(CCn2cnc3c2NC=NCC3O)cc(-c2ccccc2)c1` (stereo unspecified): less than 5.12 and 7.15.
In the case of `O=C(O)c1cccc(CCCn2cnc3c2NC=NCC3O)c1` (stereo unspecified), the pKi on Adenosine deaminase [1] was 5.62; in test [2], 4.63.
Regarding `CCOC(=O)c1cc(CCn2cnc3c2NC=NCC3O)cc(-c2ccccc2)c1` (stereo unspecified), the figures for the pKi (on Adenosine deaminase [1]; in test [2]) were less than 5.12 and 4.74, respectively.

These data come from ChEMBL document CHEMBL1133716, “AMP deaminase inhibitors. 3. SAR of 3-(carboxyarylalkyl)coformycin aglycon analogues” (J Med Chem, 2000).
